Source: ChEMBL document CHEMBL1159121, “Synthesis, in vitro structure-activity relationship, and in vivo studies of 2-arylthiazolidine-4-carboxylic acid amides as anticancer agents” (Bioorg Med Chem, 2010)
pIC50: −log10 of the molar value. Activity calls are given as the source filed them. The rule behind the calls is not given here.

What was measured:
A-375 [1] = experiment: Antiproliferative activity against human A375 cells after 48 hrs by SRB assay; format: functional, cell-based; conditions: A-375, 48 h
Procedure, shortened: (§1)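 Melanoma lines and control fibroblasts grown at 37 °C, 5% CO2, then exposed to a wide concentration range for 48 h in round-bottom 96-well plates. Fixed with 10% TCA, stained with SRB, protein read at 560 nm. IC50 (50% growth inhibition versus untreated) obtained by nonlinear regression.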

A-375 [2] = experiment: Cell cycle arrest in human A375 cells by assessed as increase in accumulation at subG1 phase […] by flow cytometry; format: functional, cell-based
[3] = molecular target: T1, Lysophosphatidic acid receptor 3 (Homo sapiens) (UniProt Q9UBY5); experiment: Agonist activity at LPA3 expressed in human chem1 cells assessed as intracellular calcium mobilization by FLIPR assay; format: functional, cell-based
T1 sequence (whole entry): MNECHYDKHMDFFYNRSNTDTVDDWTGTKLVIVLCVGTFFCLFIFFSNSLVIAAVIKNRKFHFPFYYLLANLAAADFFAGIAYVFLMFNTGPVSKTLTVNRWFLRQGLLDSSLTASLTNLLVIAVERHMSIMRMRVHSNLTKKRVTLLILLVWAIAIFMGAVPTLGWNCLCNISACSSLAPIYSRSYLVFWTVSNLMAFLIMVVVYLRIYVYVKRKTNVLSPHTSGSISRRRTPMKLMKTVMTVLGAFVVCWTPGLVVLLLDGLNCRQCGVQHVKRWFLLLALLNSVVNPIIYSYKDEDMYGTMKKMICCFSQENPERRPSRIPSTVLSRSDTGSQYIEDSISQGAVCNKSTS
Procedure, shortened: (§2)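 Chem-1 cells stably transfected with LPA1, LPA3 or LPA5, kept in DMEM/10% FBS; Fluo-4 NW loaded. Compound added as an eight-point fourfold serial dilution (top 10 μM), then incubated 10 min at 25 °C. Ca2+ flux read for 180 s on FLIPR, expressed as percentage activation.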

[4] = molecular target: Lysophosphatidic acid receptor 5 (Homo sapiens) (UniProt Q9H1C0); experiment: Agonist activity at LPA5 expressed in human chem1 cells assessed as intracellular calcium mobilization by FLIPR assay; format: functional, cell-based; procedure, shortened: as §2
Sequence of Lysophosphatidic acid receptor 5 (Homo sapiens) (Q9H1C0 whole entry): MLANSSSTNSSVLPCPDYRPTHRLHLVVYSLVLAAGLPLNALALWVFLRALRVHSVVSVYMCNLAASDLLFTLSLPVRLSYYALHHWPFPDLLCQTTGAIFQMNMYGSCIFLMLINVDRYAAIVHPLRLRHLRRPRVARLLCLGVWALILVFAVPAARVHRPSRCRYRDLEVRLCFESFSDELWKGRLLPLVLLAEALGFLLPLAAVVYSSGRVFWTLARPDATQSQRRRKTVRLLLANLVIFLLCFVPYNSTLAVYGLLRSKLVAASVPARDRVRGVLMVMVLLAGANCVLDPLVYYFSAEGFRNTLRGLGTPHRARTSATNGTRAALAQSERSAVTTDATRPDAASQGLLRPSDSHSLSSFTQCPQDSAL

[5] = Cytotoxicity against human fibroblasts after 48 hrs by SRB assay; format: cell-based; conditions: Fibroblast; procedure, shortened: as §1
[6] = molecular target: T1, Lysophosphatidic acid receptor 3 (Homo sapiens); experiment: Antagonist activity at LPA3 expressed in human chem1 cells assessed as effect on intracellular calcium mobilization by FLIPR assay; format: functional, cell-based
Procedure, shortened: (§3)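 LPA1-, LPA3- or LPA5-transfected Chem-1 cells, Fluo-4 NW loaded, preincubated 10 min at 25 °C with compound. Dilution series was eight-point, fourfold, top final concentration 10 μM. […] FLIPR Ca2+ signal read for 180 s, percentage inhibition calculated; 50% inhibition was taken as antagonism.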

LNCaP = experiment: Cell cycle arrest in human LNCAP cells by assessed as increase in accumulation at subG1 phase […] by flow cytometry; format: functional, cell-based
A-375 [7] = experiment: Inhibition of human A375 cells colony formation at 20 uM after 7 days by colony-formation assay; format: functional
A-375 [8] = experiment: Inhibition of human A375 cells colony formation at 100 uM after 7 days by colony-formation assay; format: functional, cell-based
[9] = Antiproliferative activity against human WM164 cells after 48 hrs by SRB assay; format: functional, cell-based; conditions: WM164, 48 h; procedure, shortened: as §1
[10] = Antiproliferative activity against mouse B16-F1 cells after 48 hrs by SRB assay; format: functional, cell-based; conditions: B16-F1, 48 h; procedure, shortened: as §1
[11] = molecular target: T2, Lysophosphatidic acid receptor 1 (Homo sapiens, UniProt Q92633); experiment: Antagonist activity at LPA1 expressed in human chem1 cells assessed as effect on intracellular calcium mobilization by FLIPR assay; format: functional, cell-based; procedure, shortened: as §3
T2 sequence (Q92633 whole entry): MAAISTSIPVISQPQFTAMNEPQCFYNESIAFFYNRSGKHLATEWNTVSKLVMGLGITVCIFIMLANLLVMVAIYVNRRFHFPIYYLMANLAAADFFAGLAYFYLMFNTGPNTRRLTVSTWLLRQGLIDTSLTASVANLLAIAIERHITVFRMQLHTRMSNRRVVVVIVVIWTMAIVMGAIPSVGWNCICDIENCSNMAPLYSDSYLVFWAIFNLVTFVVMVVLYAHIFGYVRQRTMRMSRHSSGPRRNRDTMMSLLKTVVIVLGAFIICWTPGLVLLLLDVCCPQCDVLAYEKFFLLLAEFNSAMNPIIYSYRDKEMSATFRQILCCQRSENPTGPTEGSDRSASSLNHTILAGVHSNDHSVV

[12] = Selectivity ratio of IC50 for human fibroblasts to IC50 for human melanoma cells; format: ADME; conditions: human fibroblasts and human melanoma cells, read-out: Ratio IC50
[13] = molecular target: Lysophosphatidic acid receptor 5 (Homo sapiens) (UniProt Q9H1C0); experiment: Antagonist activity at LPA5 expressed in human chem1 cells assessed as effect on intracellular calcium mobilization by FLIPR assay; format: functional, cell-based; procedure, shortened: as §3
[14] = molecular target: T2, Lysophosphatidic acid receptor 1; experiment: Agonist activity at LPA1 expressed in human chem1 cells assessed as intracellular calcium mobilization by FLIPR assay; format: functional, cell-based; procedure, shortened: as §2
A-375 [15] = experiment: Inhibition of human A375 cells colony formation at 2 uM after 7 days by colony-formation assay; format: functional, cell-based

pIC50 (A-375 [1]): 5.85 | Activity [3]: inactive | Activity [4]: inactive | Activity [6]: inactive | Activity [11]: inactive | Activity [13]: inactive | Activity [14]: inactive
SMILES: CCCCCCCCCCCCCCCCNC(=O)[C@@H]1CSC(c2cc(OC)c(OC)c(OC)c2)N1 (mixture of isomers)
Activity (A-375 [2]): Dose-dependent effect | pIC50 [5]: 5.62 | Activity (LNCaP): Dose-dependent effect | Activity (A-375 [7]): Active | Activity (A-375 [8]): Active | pIC50 [9]: 6.15 | pIC50 [10]: 5.80 | selectivity ratio [12]: 2 | Activity (A-375 [15]): Active
